From ChEMBL document CHEMBL5712886, “Discovery and Characterization of GSK2801, a Selective Chemical Probe for the Bromodomains BAZ2A and BAZ2B” (J Med Chem, 2016)
Calls of active or inactive are those of the source.

Columns and labels:
[1] = molecular target: Transcription intermediary factor 1-alpha (Homo sapiens) (UniProt O15164); test: Binding affinity to biotinylated TIF1 bromodomain-1 (unknown origin) expressed in Escherichia coli at 0.2 to 1 uM by Biolayer Interferometric analysis; details: dose 0.2-1 µM
Procedure, shortened: (§1)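 Bromodomains carrying a BirA biotin ligase targeting sequence, coexpressed with BirA in bacteria to give homogeneous in vivo biotin labelling, checked by mass spectrometry. Biotinylated proteins probed by biolayer interferometry with compound at two concentrations, 0.2 and 1.0 μM.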

[2] = molecular target: Bromodomain-containing protein 4 (Homo sapiens) (UniProt O60885); test: Binding affinity to biotinylated BRD4 bromodomain-2 (unknown origin) expressed in Escherichia coli at 0.2 to 1 uM by Biolayer Interferometric analysis; details: dose 0.2-1 µM; procedure, shortened: as §1
[3] = molecular target: Histone acetyltransferase KAT2B (Homo sapiens) (UniProt Q92831); test: Binding affinity to biotinylated PCAF (unknown origin) expressed in Escherichia coli at 0.2 to 1 uM by Biolayer Interferometric analysis; details: dose 0.2-1 µM; procedure, shortened: as §1
[4] = molecular target: Bromodomain-containing protein 2 (Homo sapiens) (UniProt P25440); test: Binding affinity to biotinylated BRD2 bromodomain-2 (unknown origin) expressed in Escherichia coli at 0.2 to 1 uM by Biolayer Interferometric analysis; details: dose 0.2-1 µM; procedure, shortened: as §1
Bromodomain-containing protein 2 (Homo sapiens), sequence (P25440 whole entry, looked up): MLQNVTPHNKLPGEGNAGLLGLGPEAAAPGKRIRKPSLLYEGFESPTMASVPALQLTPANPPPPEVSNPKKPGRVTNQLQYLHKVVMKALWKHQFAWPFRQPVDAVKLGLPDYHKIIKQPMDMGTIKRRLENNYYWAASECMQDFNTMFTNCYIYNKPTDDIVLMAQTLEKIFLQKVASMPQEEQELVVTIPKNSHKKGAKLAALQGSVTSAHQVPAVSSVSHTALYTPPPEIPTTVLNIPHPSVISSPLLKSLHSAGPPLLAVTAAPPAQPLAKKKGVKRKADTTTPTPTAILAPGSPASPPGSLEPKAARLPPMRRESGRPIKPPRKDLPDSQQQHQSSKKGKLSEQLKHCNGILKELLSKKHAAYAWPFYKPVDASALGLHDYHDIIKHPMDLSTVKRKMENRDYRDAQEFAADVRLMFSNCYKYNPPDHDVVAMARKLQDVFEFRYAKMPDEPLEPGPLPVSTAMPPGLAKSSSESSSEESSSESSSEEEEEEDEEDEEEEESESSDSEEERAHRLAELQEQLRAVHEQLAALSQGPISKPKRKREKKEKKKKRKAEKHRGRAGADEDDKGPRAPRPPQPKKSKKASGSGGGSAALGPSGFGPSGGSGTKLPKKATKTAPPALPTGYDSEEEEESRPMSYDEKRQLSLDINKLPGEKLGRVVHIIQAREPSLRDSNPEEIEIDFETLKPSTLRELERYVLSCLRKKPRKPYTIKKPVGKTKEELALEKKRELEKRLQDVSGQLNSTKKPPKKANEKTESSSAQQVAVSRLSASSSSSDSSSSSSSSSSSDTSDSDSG

[5] = molecular target: Bromodomain testis-specific protein (Homo sapiens) (UniProt Q58F21); test: Binding affinity to biotinylated BRDT bromodomain-2 (unknown origin) expressed in Escherichia coli at 0.2 to 1 uM by Biolayer Interferometric analysis; details: dose 0.2-1 µM; procedure, shortened: as §1
[6] = molecular target: ATPase family AAA domain-containing protein 2B (Homo sapiens) (UniProt Q9ULI0); test: Binding affinity to biotinylated KIAA1240 (unknown origin) expressed in Escherichia coli at 0.2 to 1 uM by Biolayer Interferometric analysis; details: dose 0.2-1 µM; procedure, shortened: as §1
[7] = molecular target: Tyrosine-protein kinase BAZ1B (Homo sapiens) (UniProt Q9UIG0); test: Binding affinity to biotinylated BAZ1B (unknown origin) expressed in Escherichia coli at 0.2 to 1 uM by Biolayer Interferometric analysis; details: dose 0.2-1 µM; procedure, shortened: as §1
[8] = molecular target: Bromodomain adjacent to zinc finger domain protein 2A (Homo sapiens) (UniProt Q9UIF9); test: Binding affinity to BAZ2A in human HuT78 cell extract up to 50 uM using GSK2801 affinity matrix by chemoproteomic competition binding assay; format: cell-free
[9] = molecular target: Bromodomain-containing protein 4 (Homo sapiens) (UniProt O60885); test: Binding affinity to biotinylated BRD4 bromodomain-1 (unknown origin) expressed in Escherichia coli at 0.2 to 1 uM by Biolayer Interferometric analysis; details: dose 0.2-1 µM; procedure, shortened: as §1
[10] = molecular target: Protein polybromo-1 (Homo sapiens) (UniProt Q86U86); test: Binding affinity to biotinylated PB1 bromodomain-4 (unknown origin) expressed in Escherichia coli at 0.2 to 1 uM by Biolayer Interferometric analysis; details: dose 0.2-1 µM; procedure, shortened: as §1
Protein polybromo-1 (Homo sapiens), sequence (Q86U86 whole entry): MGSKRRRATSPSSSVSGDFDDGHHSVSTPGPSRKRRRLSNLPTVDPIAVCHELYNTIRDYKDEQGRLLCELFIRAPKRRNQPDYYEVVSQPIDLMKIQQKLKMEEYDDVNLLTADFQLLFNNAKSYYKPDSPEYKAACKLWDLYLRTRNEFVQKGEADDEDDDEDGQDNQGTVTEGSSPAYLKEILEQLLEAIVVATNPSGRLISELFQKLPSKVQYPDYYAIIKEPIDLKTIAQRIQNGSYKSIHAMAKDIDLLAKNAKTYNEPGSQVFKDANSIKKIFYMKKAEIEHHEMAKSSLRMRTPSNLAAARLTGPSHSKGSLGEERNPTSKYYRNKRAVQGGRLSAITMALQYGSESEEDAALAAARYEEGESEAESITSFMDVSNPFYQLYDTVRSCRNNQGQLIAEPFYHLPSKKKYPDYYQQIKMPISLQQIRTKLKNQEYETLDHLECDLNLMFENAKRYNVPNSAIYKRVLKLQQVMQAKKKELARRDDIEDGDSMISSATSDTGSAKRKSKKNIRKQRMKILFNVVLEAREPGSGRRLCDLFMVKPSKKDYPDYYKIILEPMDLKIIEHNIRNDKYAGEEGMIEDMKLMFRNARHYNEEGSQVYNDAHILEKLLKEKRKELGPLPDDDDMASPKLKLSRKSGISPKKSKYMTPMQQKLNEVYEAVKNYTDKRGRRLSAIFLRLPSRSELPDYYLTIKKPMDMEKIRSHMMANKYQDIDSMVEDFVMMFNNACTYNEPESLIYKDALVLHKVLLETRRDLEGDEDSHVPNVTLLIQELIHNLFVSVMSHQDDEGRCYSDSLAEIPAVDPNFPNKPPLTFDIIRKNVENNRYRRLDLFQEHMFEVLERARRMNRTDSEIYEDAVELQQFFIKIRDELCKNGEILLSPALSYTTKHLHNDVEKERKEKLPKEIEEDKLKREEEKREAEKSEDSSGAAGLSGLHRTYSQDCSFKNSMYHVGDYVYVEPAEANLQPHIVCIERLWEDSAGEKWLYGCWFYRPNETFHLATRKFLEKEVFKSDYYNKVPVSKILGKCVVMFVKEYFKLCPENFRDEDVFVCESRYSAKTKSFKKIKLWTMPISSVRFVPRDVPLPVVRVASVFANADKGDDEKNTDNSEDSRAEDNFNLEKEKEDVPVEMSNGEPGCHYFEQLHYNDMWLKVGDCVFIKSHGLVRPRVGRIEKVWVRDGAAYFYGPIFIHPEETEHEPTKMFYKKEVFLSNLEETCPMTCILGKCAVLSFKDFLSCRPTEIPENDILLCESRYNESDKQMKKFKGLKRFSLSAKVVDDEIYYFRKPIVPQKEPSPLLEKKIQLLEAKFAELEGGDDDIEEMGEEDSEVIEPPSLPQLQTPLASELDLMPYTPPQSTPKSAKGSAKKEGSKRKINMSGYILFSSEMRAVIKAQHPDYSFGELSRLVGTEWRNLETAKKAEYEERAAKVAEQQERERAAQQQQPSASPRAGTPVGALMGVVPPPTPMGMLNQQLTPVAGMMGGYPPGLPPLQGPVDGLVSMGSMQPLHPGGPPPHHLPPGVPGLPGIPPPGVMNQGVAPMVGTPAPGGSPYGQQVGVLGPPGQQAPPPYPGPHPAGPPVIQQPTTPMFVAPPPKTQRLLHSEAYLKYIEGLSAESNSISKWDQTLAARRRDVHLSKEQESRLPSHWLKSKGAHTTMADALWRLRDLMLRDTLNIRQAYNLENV

[11] = molecular target: Histone acetyltransferase p300 (Homo sapiens) (UniProt Q09472); test: Binding affinity to biotinylated EP300 (unknown origin) expressed in Escherichia coli at 0.2 to 1 uM by Biolayer Interferometric analysis; details: dose 0.2-1 µM; procedure, shortened: as §1
[12] = molecular target: Transcription initiation factor TFIID subunit 1 (Homo sapiens) (UniProt P21675); test: Binding affinity to biotinylated TAF1 bromodomain-1 (unknown origin) expressed in Escherichia coli at 0.2 to 1 uM by Biolayer Interferometric analysis; details: dose 0.2-1 µM; procedure, shortened: as §1
Transcription initiation factor TFIID subunit 1 (Homo sapiens), sequence (P21675 whole entry, the tested form may be a part): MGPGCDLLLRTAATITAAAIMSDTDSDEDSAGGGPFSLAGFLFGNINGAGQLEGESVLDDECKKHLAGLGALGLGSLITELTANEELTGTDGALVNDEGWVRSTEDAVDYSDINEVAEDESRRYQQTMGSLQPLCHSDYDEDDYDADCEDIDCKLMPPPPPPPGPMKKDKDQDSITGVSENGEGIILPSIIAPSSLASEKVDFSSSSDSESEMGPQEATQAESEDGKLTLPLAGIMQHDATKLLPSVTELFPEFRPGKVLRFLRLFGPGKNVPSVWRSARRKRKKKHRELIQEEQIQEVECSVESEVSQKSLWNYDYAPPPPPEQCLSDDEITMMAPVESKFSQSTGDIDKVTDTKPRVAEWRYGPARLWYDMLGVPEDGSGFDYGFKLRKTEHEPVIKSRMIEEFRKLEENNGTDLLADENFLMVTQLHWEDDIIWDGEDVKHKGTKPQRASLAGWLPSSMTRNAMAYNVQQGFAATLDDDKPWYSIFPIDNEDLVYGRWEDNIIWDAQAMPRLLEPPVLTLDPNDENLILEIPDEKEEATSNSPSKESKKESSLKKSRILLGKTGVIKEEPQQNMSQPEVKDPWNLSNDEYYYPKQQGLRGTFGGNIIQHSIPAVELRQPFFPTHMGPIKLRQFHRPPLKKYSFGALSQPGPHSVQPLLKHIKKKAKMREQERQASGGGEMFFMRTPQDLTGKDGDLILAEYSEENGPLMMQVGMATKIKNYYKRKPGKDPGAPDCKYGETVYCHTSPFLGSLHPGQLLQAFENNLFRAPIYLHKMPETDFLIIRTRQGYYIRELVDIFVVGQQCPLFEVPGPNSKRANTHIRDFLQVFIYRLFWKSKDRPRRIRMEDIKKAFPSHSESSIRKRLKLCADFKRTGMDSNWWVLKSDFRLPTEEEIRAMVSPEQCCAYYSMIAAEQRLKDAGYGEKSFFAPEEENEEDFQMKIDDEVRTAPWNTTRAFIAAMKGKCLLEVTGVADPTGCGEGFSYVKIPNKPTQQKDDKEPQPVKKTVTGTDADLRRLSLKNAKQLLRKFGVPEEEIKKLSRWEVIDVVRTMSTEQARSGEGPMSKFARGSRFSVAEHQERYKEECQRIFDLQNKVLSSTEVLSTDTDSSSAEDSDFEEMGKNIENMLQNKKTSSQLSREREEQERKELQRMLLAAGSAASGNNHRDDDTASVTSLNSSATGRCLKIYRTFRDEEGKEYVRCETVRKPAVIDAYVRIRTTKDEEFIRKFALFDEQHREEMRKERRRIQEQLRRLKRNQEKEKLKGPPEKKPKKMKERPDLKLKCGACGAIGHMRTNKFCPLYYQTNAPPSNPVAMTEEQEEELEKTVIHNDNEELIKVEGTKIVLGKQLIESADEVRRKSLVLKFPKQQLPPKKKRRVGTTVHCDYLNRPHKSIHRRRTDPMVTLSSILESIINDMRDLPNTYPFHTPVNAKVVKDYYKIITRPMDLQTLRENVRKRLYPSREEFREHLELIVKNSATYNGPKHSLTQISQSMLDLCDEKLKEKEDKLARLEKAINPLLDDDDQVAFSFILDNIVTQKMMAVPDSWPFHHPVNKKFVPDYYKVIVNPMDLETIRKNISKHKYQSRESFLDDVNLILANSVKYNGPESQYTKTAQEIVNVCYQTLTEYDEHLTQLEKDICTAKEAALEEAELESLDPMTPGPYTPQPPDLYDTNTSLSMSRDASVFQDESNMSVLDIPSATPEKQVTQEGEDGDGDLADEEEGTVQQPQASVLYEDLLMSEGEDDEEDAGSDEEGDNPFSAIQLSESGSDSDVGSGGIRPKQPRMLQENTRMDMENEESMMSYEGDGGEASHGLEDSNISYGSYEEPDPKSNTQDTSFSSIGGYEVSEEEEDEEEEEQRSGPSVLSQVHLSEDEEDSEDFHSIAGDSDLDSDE

[13] = molecular target: Transcription initiation factor TFIID subunit 1 (Homo sapiens) (UniProt P21675); test: Binding affinity to biotinylated TAF1 bromodomain-2 (unknown origin) expressed in Escherichia coli at 0.2 to 1 uM by Biolayer Interferometric analysis; details: dose 0.2-1 µM; procedure, shortened: as §1
[14] = molecular target: Bromodomain adjacent to zinc finger domain protein 2B (Homo sapiens) (UniProt Q9UIF8); test: Binding affinity to BAZ2B in human HuT78 cell extract up to 50 uM using GSK2801 affinity matrix by chemoproteomic competition binding assay; format: cell-free
[15] = molecular target: Bromodomain-containing protein 2 (Homo sapiens) (UniProt P25440); test: Binding affinity to biotinylated BRD2 bromodomain-1 (unknown origin) expressed in Escherichia coli at 0.2 to 1 uM by Biolayer Interferometric analysis; details: dose 0.2-1 µM; procedure, shortened: as §1
[16] = molecular target: Chromatin remodeling regulator CECR2 (Homo sapiens) (UniProt Q9BXF3); test: Binding affinity to biotinylated CECR2 (unknown origin) expressed in Escherichia coli at 0.2 to 1 uM by Biolayer Interferometric analysis; details: dose 0.2-1 µM; procedure, shortened: as §1
[17] = molecular target: Histone-lysine N-methyltransferase ASH1L (Homo sapiens) (UniProt Q9NR48); test: Binding affinity to biotinylated ASH1L bromodomain (unknown origin) expressed in Escherichia coli at 0.2 to 1 uM by Biolayer Interferometric analysis; details: dose 0.2-1 µM; procedure, shortened: as §1
[18] = molecular target: Bromodomain-containing protein 1 (Homo sapiens) (UniProt O95696); test: Binding affinity to biotinylated BRD1 (unknown origin) expressed in Escherichia coli at 0.2 to 1 uM by Biolayer Interferometric analysis; details: dose 0.2-1 µM; procedure, shortened: as §1
[19] = molecular target: PH-interacting protein (Homo sapiens) (UniProt Q8WWQ0); test: Binding affinity to biotinylated PHIP (unknown origin) expressed in Escherichia coli at 0.2 to 1 uM by Biolayer Interferometric analysis; details: dose 0.2-1 µM; procedure, shortened: as §1
[20] = molecular target: Protein polybromo-1 (Homo sapiens) (UniProt Q86U86); test: Binding affinity to biotinylated PB1 bromodomain-5 (unknown origin) expressed in Escherichia coli at 0.2 to 1 uM by Biolayer Interferometric analysis; details: dose 0.2-1 µM; procedure, shortened: as §1
[21] = molecular target: Transcription initiation factor TFIID subunit 1-like (Homo sapiens) (UniProt Q8IZX4); test: Binding affinity to biotinylated TAF1L bromodomain-2 (unknown origin) expressed in Escherichia coli at 0.2 to 1 uM by Biolayer Interferometric analysis; details: dose 0.2-1 µM; procedure, shortened: as §1

Measured: Activity

CCCOc1ccn2c(C(C)=O)cc(-c3cccc(OC)c3)c2c1
inactive: all assays above
